Consider 1 compound from ChEMBL document CHEMBL4376814, “Novel cyclin-dependent kinase 9 (CDK9) inhibitor with suppression of cancer stemness activity against non-small-cell lung cancer” (Eur J Med Chem, 2019).

Experiment [1] has as its target cGMP-dependent protein kinase 1 (Homo sapiens) (UniProt Q13976). Put plainly: Inhibition of recombinant full-length human PKG1beta at 1 uM using RRRLSFAEPG as substrate measured after 40 mins in presence of [gamma33P]ATP by scintillation counting method relative to control.
Experiment [2] deals with CDK6/cyclin D3 (Homo sapiens) (UniProt P30281+Q00534). The experiment can be described thus: Inhibition of recombinant full-length human CDK6/cyclinD3 at 500 nM using histone H1 as substrate measured after 40 mins in presence of [gamma33P]ATP by scintillation counting method relative to control. The class given is protein-complex assay. The method, boiled down: (§1)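 Percent inhibition of kinase activity at a single compound concentration, measured by the outsourced Eurofins KinaseProfiler panel. Values are the mean of two independent experiments.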

Experiment [3] addresses Tyrosine-protein kinase Fer (Homo sapiens) (UniProt P16591). The experiment can be described thus: Inhibition of recombinant human FER (541 to end residues) at 1 uM using KKKSPGEYVNIEFG as substrate measured after 40 mins in presence of [gamma33P]ATP by scintillation counting method relative to control.
The test system of experiment [4] is PI3-kinase p110-alpha/p85-alpha (Homo sapiens), P27986+P42336 [E542K]. Put plainly: Inhibition of recombinant full-length human PI3K p110alpha/p85alpha E542K mutant at 1 uM using phosphatidylinositol-4, 5-bisphosphate as substrate measured after 40 mins by HTRF assay relative to control.
The test system of experiment [5] is Hepatocyte growth factor receptor (Homo sapiens), P08581 [Y1230D]. The experiment can be described thus: Inhibition of recombinant human MET A1209G/V1290L/Y1248D mutant (974 to end residues) at 1 uM using KKKGQEEEYVFIE as substrate measured after 40 mins in presence of [gamma33P]ATP by scintillation counting method relative to control.
In experiment [6] the target is Rhodopsin kinase GRK7 (Homo sapiens) (UniProt Q8WTQ7). Put plainly: Inhibition of recombinant full-length human GRK7 at 1 uM using casein as substrate measured after 40 mins in presence of [gamma33P]ATP by scintillation counting method relative to control.
In experiment [7] the test system is PI3-kinase p110-alpha/p85-alpha (Homo sapiens), P27986+P42336 [E545K]. Put plainly: Inhibition of recombinant full-length human PI3K p110alpha/p85alpha E545K mutant at 1 uM using phosphatidylinositol-4, 5-bisphosphate as substrate measured after 40 mins by HTRF assay relative to control. The class given is protein-complex assay.
Experiment [8] relates to Tyrosine-protein kinase ABL1 (Homo sapiens), P00519 [H396P]. Put plainly: Inhibition of recombinant human ABL H396P mutant (27 to end residues) at 1 uM using EAIYAAPFAKKK as substrate measured after 40 mins in presence of [gamma33P]ATP by scintillation counting method relative to control.
A further experiment relates to HeLa. The experiment can be described thus: Antiproliferative activity against human HeLa cells assessed as inhibition of cell viability after 72 hrs by CCK-8 assay. The class given is functional, cell-based. The method, boiled down: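 Cells kept at 37 °C, 5% CO2 in DMEM or RPMI-1640 with 10% FBS and 1% penicillin/streptomycin, then seeded at 3000 cells/well (adherent) or 10,000 cells/well (suspension). Exposed to a range of concentrations for 72 h. CCK-8 added for 1-4 h before reading A450. […] Three independent experiments.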

Experiment [9] has as its target CDK3/Cyclin E (Homo sapiens) (UniProt P24864+Q00526). The experiment can be described thus: Inhibition of recombinant full-length human CDK3/cyclinE at 1 uM using Histone H1 as substrate measured after 40 mins in presence of [gamma33P]ATP by scintillation counting method relative to control. The experiment is classed as protein-complex assay.
In experiment [10] the target is cGMP-dependent protein kinase 1 (Homo sapiens) (UniProt Q13976). Put plainly: Inhibition of recombinant full-length human PKG1alpha at 1 uM using RRRLSFAEPG as substrate measured after 40 mins in presence of [gamma33P]ATP by scintillation counting method relative to control.
Experiment [11] deals with Receptor-interacting serine/threonine-protein kinase 2 (Homo sapiens) (UniProt O43353). The experiment can be described thus: Inhibition of human RIPK2 (1 to 299 residues) at 1 uM using myelin basic protein as substrate measured after 120 mins in presence of [gamma33P]ATP by scintillation counting method relative to control. The method, boiled down:
as §1

The target in experiment [12] is Serine/threonine-protein kinase B-raf (Homo sapiens) (UniProt P15056). The experiment can be described thus: Inhibition of recombinant human BRAF (416 to end residues) at 1 uM using myelin basic protein as substrate measured after 40 mins in presence of [gamma33P]ATP by scintillation counting method relative to control.
For experiment [13], the target named is Serine/threonine-protein kinase Chk2 (Homo sapiens) (UniProt O96017). Put plainly: Inhibition of recombinant human CHK2 (5 to end residues) at 1 uM using KKKVSRSGLYRSPSMPENLNRPR as substrate measured after 40 mins in presence of [gamma33P]ATP by scintillation counting method relative to control. The method, boiled down: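 Single-point inhibition at 1 µM was measured in the Eurofins KinaseProfiler panel. Values are the mean of two independent experiments.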

Experiment [14] has as its target Serine/threonine-protein kinase D3 (Homo sapiens) (UniProt O94806). Put plainly: Inhibition of recombinant full-length human PKD3 at 1 uM using KKLRRTLSVA as substrate measured after 40 mins in presence of [gamma33P]ATP by scintillation counting method relative to control.
For experiment [15], the target named is Eukaryotic translation initiation factor 2-alpha kinase 3 (Homo sapiens) (UniProt Q9NZJ5). The experiment can be described thus: Inhibition of recombinant human PEK (536 to end residues) at 1 uM using RSRSRSRSRSRSR as substrate measured after 40 mins in presence of [gamma33P]ATP by scintillation counting method relative to control.
Experiment [16] deals with Tyrosine-protein kinase JAK3 (Homo sapiens) (UniProt P52333). The experiment can be described thus: Inhibition of recombinant human JAK3 (781 to end residues) at 1 uM using GGEEEEYFELVKKKK as substrate measured after 40 mins in presence of [gamma33P]ATP by scintillation counting method relative to control.
The subject of experiment [17] is NCI-H1299. Put plainly: Induction of apoptosis in human H1299 cells assessed as early apoptotic cells at 0.25 uM after 48 hrs by AnnexinV-FITC/PI staining-based flow cytometric analysis (reference value: 0.248%). The experiment is classed as functional.
The target of experiment [18] is Maternal embryonic leucine zipper kinase (Homo sapiens) (UniProt Q14680). Put plainly: Inhibition of recombinant human MELK (1 to 340 residues) at 1 uM using KKLNRTLSFAEPG as substrate measured after 40 mins in presence of [gamma33P]ATP by scintillation counting method relative to control.
Experiment [19] deals with Serine/threonine-protein kinase MARK2 (Homo sapiens) (UniProt Q7KZI7). The experiment can be described thus: Inhibition of recombinant full-length human PAR1Balpha at 1 uM using KKKVSRSGLYRSPSMPENLNRPR as substrate measured after 40 mins in presence of [gamma33P]ATP by scintillation counting method relative to control.
In experiment [20] the test system is NCI-H1299. The experiment can be described thus: Induction of apoptosis in human H1299 cells assessed as necrotic cells at 0.5 uM after 48 hrs by AnnexinV-FITC/PI staining-based flow cytometric analysis (reference value: 0.9%). The experiment is classed as functional.

Sequence of cGMP-dependent protein kinase 1 (Homo sapiens) (Q13976 whole entry, the tested form may be a part): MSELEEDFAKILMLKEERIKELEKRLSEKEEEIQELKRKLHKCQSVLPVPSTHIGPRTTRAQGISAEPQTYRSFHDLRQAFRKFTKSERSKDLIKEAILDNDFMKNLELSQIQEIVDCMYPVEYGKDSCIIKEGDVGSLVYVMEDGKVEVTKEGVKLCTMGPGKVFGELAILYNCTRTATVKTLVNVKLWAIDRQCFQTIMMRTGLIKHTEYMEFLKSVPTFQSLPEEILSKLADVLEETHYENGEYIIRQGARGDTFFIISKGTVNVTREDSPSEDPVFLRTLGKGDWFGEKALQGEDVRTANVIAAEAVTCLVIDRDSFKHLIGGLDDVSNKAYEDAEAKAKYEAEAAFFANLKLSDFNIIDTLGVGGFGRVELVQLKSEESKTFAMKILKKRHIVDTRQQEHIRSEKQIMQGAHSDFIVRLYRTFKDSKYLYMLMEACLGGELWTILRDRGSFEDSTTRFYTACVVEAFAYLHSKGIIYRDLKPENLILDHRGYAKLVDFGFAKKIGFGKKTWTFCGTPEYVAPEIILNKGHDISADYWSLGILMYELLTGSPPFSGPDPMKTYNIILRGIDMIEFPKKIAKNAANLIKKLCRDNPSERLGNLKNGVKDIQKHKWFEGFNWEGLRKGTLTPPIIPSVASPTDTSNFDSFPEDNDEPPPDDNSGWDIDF
Sequence of Receptor-interacting serine/threonine-protein kinase 2 (Homo sapiens) (O43353 whole entry, the tested form may be a part): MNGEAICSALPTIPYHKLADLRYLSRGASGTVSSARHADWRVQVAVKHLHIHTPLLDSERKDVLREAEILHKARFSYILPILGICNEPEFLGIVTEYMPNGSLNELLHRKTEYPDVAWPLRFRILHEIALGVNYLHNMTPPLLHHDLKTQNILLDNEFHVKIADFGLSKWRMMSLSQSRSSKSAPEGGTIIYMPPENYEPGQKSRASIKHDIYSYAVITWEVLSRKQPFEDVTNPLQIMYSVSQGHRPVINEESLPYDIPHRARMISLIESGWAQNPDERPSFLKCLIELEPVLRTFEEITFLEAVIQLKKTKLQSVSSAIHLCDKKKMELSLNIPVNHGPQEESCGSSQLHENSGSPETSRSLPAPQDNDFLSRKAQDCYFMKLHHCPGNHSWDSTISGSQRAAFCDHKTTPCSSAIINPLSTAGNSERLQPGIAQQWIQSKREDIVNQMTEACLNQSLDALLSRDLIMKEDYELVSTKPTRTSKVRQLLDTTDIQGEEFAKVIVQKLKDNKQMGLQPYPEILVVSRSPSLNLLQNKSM
Sequence of Hepatocyte growth factor receptor (Homo sapiens), P08581 [Y1230D] (P08581 whole entry Y1230D): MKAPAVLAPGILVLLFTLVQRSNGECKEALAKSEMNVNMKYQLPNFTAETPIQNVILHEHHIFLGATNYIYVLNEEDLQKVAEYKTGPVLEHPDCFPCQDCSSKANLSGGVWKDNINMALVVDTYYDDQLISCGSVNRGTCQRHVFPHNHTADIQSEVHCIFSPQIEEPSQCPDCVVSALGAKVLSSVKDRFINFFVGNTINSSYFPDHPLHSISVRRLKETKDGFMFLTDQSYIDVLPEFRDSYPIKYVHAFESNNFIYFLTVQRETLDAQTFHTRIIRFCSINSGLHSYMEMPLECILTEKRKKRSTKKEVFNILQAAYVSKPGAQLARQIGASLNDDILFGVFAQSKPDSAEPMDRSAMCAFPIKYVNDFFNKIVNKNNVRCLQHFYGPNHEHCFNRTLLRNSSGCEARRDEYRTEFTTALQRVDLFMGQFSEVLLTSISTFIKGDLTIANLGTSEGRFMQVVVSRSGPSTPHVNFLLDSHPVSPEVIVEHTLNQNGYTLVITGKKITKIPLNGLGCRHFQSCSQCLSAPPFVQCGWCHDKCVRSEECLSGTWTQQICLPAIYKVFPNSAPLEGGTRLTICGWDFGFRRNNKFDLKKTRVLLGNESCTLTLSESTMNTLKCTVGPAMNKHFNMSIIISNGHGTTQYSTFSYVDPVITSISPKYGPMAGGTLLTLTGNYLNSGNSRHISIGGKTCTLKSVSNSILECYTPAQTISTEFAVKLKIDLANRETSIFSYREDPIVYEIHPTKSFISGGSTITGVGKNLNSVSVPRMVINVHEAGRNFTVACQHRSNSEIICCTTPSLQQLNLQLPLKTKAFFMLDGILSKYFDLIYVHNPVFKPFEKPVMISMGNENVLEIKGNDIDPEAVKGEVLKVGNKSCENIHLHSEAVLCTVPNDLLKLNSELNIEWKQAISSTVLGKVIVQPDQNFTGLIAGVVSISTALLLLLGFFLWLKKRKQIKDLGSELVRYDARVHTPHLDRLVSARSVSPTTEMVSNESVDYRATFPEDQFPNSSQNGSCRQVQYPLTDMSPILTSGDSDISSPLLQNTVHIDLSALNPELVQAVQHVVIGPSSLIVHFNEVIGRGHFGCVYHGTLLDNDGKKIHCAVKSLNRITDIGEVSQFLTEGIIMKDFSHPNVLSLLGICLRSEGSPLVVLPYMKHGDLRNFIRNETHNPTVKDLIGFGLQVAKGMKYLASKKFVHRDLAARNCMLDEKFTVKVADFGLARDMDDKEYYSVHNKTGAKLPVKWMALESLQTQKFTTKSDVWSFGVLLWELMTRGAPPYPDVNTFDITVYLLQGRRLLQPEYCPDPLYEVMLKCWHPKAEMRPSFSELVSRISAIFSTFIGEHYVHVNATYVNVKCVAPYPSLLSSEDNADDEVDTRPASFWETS
Sequence of Serine/threonine-protein kinase MARK2 (Homo sapiens) (Q7KZI7 whole entry): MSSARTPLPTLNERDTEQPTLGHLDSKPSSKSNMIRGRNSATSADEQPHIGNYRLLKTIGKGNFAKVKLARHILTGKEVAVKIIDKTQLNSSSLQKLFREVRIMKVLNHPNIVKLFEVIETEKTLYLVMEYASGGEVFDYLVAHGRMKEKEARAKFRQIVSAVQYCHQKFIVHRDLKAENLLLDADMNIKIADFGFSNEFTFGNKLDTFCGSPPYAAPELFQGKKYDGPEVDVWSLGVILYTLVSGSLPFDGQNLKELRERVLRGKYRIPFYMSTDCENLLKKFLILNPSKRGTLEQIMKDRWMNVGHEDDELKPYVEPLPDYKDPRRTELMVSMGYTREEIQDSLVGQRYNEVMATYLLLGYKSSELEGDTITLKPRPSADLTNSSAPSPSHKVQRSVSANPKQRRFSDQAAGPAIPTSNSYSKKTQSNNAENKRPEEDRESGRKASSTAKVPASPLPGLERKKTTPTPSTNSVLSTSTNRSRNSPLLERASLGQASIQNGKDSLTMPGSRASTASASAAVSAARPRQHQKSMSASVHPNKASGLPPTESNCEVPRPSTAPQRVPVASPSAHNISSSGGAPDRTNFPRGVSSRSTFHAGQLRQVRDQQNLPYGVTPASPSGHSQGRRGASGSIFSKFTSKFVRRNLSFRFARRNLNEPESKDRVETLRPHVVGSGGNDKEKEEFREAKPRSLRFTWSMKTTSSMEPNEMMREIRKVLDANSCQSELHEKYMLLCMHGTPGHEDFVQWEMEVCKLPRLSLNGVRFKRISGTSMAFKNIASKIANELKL
Sequence of Serine/threonine-protein kinase Chk2 (Homo sapiens) (O96017 whole entry): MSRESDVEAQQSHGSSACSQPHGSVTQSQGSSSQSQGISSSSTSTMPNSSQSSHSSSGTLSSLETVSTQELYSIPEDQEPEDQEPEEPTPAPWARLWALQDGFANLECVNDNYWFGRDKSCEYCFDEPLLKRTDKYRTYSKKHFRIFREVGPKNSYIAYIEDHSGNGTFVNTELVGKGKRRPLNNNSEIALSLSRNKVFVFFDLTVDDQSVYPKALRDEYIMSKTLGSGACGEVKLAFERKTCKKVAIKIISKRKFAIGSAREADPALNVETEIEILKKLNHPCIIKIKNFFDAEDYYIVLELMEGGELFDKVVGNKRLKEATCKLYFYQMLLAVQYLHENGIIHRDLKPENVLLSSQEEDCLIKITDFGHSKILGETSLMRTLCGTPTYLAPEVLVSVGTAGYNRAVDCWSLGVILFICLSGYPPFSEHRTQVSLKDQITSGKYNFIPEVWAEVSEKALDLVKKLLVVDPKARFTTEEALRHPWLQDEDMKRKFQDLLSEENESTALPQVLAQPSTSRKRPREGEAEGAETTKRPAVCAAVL
Sequence of Tyrosine-protein kinase JAK3 (Homo sapiens) (P52333 whole entry): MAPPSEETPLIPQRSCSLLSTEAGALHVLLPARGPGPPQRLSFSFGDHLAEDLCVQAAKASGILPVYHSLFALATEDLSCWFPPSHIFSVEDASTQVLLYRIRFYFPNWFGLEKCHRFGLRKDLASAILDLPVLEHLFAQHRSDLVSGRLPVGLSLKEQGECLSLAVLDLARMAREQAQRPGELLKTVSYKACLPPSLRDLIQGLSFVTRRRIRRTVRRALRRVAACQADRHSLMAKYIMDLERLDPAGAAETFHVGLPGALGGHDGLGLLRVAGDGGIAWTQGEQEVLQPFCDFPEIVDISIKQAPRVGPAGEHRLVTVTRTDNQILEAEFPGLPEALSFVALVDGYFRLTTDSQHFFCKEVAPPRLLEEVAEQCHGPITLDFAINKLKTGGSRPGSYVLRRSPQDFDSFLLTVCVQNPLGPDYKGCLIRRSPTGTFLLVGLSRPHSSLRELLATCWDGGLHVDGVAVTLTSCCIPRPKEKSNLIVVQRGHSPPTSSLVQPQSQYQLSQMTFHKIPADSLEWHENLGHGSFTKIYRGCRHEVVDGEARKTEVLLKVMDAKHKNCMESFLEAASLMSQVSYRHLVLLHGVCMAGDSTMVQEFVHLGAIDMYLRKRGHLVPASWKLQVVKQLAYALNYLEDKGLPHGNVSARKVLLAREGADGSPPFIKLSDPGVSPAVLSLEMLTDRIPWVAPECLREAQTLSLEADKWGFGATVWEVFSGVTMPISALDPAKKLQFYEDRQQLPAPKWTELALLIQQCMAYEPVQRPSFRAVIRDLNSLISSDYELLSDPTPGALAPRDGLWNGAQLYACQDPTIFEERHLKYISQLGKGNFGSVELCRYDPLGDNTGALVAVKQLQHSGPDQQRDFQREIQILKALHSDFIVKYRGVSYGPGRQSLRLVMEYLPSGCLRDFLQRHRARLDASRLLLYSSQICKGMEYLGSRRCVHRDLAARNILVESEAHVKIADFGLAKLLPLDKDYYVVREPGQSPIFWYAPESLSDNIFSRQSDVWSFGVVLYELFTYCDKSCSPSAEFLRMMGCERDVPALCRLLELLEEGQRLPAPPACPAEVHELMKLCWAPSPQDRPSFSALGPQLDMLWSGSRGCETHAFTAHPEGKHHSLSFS

For the compound `CN(C)C(=O)c1cc2cnc(Nc3ccc(NC(=O)CCCCCCCN=C=S)cc3)nc2n1C1CCCC1`, the inhibition in [1] was 0%; in experiment [2], 48%; in [3], 7%; in [4], 10%; in experiment [5], 68%; in [6], 9%. The inhibition was 4% in experiment [7]; 35% in experiment [8]; 82% in [9]; -3% in experiment [10]; 24% in experiment [11]; 34% in experiment [12]. Further, the inhibition worked out at 32% in experiment [13]; 15% in experiment [14]; 6% in experiment [15]; 83% in experiment [16]; 88% in experiment [18]; 2% in experiment [19]. In the experiment on HeLa, the IC50 amounted to 1.85 µM. Further, the Activity with NCI-H1299 [17] worked out at 0.432%; with NCI-H1299 [20] it was 1.11%.
